ChEMBL document CHEMBL1159074, “Inhibitory effect of novel tetrahydropyrimidine-2(1H)-thiones on melanogenesis” (Bioorg Med Chem, 2010)
Blank lines part the entries; values can stand above or below the compound they belong to. The source made the active and inactive calls. The calls are words filed in the database; no cut-off is given here.

Key:
[1] = tested on: B16; assay: Inhibition of alpha-MSH-induced melanin production in mouse B16 cells at 10 uM after 72 hrs; assay type: functional; details: B16, 72 h
Procedure, shortened: (§1)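 B16 melanoma cells (ATCC CRL6323) were seeded at 2.5 × 10³ per well and kept at 37 °C under 5% CO₂. They were stimulated with α-MSH for 72 h with compound present. Melanin released into the medium was read by absorbance at 405 nm against a synthetic melanin standard. % inhibition at 10 µM and IC₅₀ are means of 3–5 separate experiments.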

[2] = tested on: B16; assay: Inhibition of alpha-MSH-induced melanin production in mouse B16 cells after 72 hrs; assay type: functional, cell-based; details: B16, 72 h; procedure, shortened: as §1
[3] = tested on: B16; assay: Toxicity in alpha-MSH-induced mouse B16 cells assessed as effect on cell viability after 48 hrs by MTT assay; assay type: cell-based; details: b16, 48 h
[4] = biological target: T1, Tyrosinase (Mus musculus) (UniProt P11344); assay: Inhibition of cell free tyrosinase in alpha-MSH-induced mouse B16 cells assessed as effect on Dopa oxidation by spectrophotometry
T1 sequence (whole entry): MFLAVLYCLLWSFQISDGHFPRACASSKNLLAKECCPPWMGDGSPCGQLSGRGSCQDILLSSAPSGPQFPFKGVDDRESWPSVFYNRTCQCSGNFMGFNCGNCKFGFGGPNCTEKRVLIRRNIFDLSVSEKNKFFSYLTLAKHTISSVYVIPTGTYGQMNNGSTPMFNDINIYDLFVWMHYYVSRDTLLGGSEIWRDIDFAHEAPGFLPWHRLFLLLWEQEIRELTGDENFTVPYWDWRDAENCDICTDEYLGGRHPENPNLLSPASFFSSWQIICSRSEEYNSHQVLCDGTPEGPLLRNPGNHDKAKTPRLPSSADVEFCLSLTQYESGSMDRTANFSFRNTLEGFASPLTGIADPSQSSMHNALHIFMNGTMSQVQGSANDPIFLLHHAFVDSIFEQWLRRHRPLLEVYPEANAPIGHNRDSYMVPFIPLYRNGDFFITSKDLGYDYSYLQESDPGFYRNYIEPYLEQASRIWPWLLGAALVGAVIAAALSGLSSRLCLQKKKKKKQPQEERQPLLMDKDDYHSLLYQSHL
Procedure, shortened: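 Cell-free tyrosinase came from B16 cells stimulated with α-MSH (10 nM). Cells were sonicated on ice in 50 mM sodium phosphate pH 6.8 with 1% Triton X-100 and 1 mM PMSF. The supernatant was dialysed and diluted to 80,000 U/mg protein. Dopa (5 mM), sample and enzyme were mixed in 50 mM phosphate pH 6.8. Dopa oxidation velocity was read spectrophotometrically.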

[5] = tested on: B16; assay: Inhibition of tyrosinase protein biosynthesis in alpha-MSH-induced mouse B16 cells after 48 hrs by Western blot; assay type: functional, cell-based
Procedure, shortened: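 B16 cells were stimulated with α-MSH (10 nM) for 48 h with compound present. They were lysed in Tris/NaCl buffer (0.1% SDS, 1% NP-40, protease inhibitors, pH 7.4). Blots were probed overnight at 4 °C with anti-tyrosinase (1:1000), with GAPDH (1:5000) as internal control, then with HRP-conjugated secondary antibody.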

SMILES: S=C1NCCCN1Cc1ccccc1
- inhibition at 10 µM [1]: 42%
- IC50 [2]: > 10 µM

SMILES: COc1ccc(CN2CCNC2=S)cc1
- inhibition at 10 µM [1]: 31%
- IC50 [2]: > 10 µM

SMILES: O=C1NCCN1Cc1ccc(Cl)cc1
- inhibition at 10 µM [1]: 10%
- IC50 [2]: > 10 µM

SMILES: OC[C@H]1O[C@@H](Oc2ccc(O)cc2)[C@H](O)[C@@H](O)[C@@H]1O [ARBUTIN]
- inhibition at 10 µM [1]: > 100%

SMILES: O=C1NCCN1CCc1ccccc1
- inhibition at 10 µM [1]: 15%
- IC50 [2]: > 10 µM

SMILES: COc1ccc(CN2CCNC2=O)cc1
- inhibition at 10 µM [1]: 13%
- IC50 [2]: > 10 µM

SMILES: O=C1NCCCN1CCc1ccccc1
- inhibition at 10 µM [1]: 10%
- IC50 [2]: > 10 µM

SMILES: Cc1ccc(CN2CCNC2=O)cc1
- inhibition at 10 µM [1]: 14%
- IC50 [2]: > 10 µM

SMILES: O=C1NCCCN1Cc1ccc(Cl)cc1
- inhibition at 10 µM [1]: 26%
- IC50 [2]: > 10 µM

SMILES: O=C1NCCN1CCCc1ccccc1
- inhibition at 10 µM [1]: 10%
- IC50 [2]: > 10 µM

SMILES: CCc1ccc(CN2CCCNC2=O)cc1
- inhibition at 10 µM [1]: 29%
- IC50 [2]: > 10 µM

SMILES: CC(C)(C)c1ccc(CN2CCCNC2=O)cc1
- inhibition at 10 µM [1]: 30%
- IC50 [2]: > 10 µM

SMILES: COc1ccc(CN2CCCNC2=O)cc1
- inhibition at 10 µM [1]: 20%
- IC50 [2]: > 10 µM

SMILES: S=C1NCCN1Cc1ccccc1
- inhibition at 10 µM [1]: 35%
- IC50 [2]: > 10 µM

SMILES: O=C1NCCCN1Cc1ccccc1
- inhibition at 10 µM [1]: 0%
- IC50 [2]: > 10 µM

SMILES: S=C1NCCN1CCc1ccccc1
- inhibition at 10 µM [1]: 40%
- IC50 [2]: > 10 µM

SMILES: O=C1NCCN1Cc1ccccc1
- inhibition at 10 µM [1]: 7%
- IC50 [2]: > 10 µM

SMILES: Cc1ccc(CN2CCCNC2=O)cc1
- inhibition at 10 µM [1]: 5%
- IC50 [2]: > 10 µM

Further lines, with some results ahead:

- IC50 [2]: 1.3 µM
SMILES: CCc1ccc(CN2CCCNC2=S)cc1
- inhibition at 10 µM [1]: > 100%

- IC50 [2]: > 10 µM
SMILES: O=C1NCCCN1CCCc1ccccc1
- inhibition at 10 µM [1]: 10%

- IC50 [2]: 4.3 µM
SMILES: S=C1NCCN1Cc1ccc(Cl)cc1
- inhibition at 10 µM [1]: 79%

- IC50 [2]: 4.8 µM
SMILES: Cc1ccc(CN2CCNC2=S)cc1
- inhibition at 10 µM [1]: 64%

- IC50 [2]: 5.1 µM
SMILES: Cc1ccc(CN2CCCNC2=S)cc1
- inhibition at 10 µM [1]: 80%

- IC50 [2]: 2.1 µM
SMILES: S=C1NCCCN1CCCc1ccccc1
- inhibition at 10 µM [1]: > 100%

- IC50 [2]: 0.8 µM
- inhibition [4]: inactive
SMILES: CC(C)(C)c1ccc(CN2CCCNC2=S)cc1
- inhibition at 10 µM [1]: > 100%
- Activity [3]: Non-toxic
- inhibition [5]: Active

- IC50 [2]: 4.2 µM
SMILES: S=C1NCCN1CCCc1ccccc1
- inhibition at 10 µM [1]: 63%

- IC50 [2]: 6.1 µM
SMILES: COc1ccc(CN2CCCNC2=S)cc1
- inhibition at 10 µM [1]: 60%

- IC50 [2]: 2.4 µM
SMILES: S=C1NCCCN1Cc1ccc(Cl)cc1
- inhibition at 10 µM [1]: > 100%

- IC50 [2]: 2.9 µM
SMILES: S=C1NCCCN1CCc1ccccc1
- inhibition at 10 µM [1]: 93%
